Laboratory results: publication PMC5028098 (International Journal of Nanomedicine, 2016)

What was measured:
Assay type in all cases: cell-based, human
HUVECs = test: Transwell migration; conditions: HUVECs in TCM from treated MDA-MB231 cells, dose-dependent for HBP
MMP2 = test: Western blot of MMP2 in HUVECs incubated with TCM; conditions: TCM 24 hours, dose-dependent for HBP
In short: (§1)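 HUVECs (2×10^5) were grown to 90% confluence, starved 12 h in 2% serum, then incubated 24 h with conditioned medium from MDA-MB231 cells treated with graded test-peptide concentrations. Cells were lysed on ice. Equal protein (40 μg, Bradford) was run on 10% SDS-PAGE and blotted to nitrocellulose. Primary antibody incubation was 4 h at 4°C, followed by HRP anti-rabbit IgG (1:2,000). Bands were quantified by densitometry relative to untreated-medium control; three experiments, mean ± SD.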

MMP9 = test: Western blot of MMP9 in HUVECs incubated with TCM; conditions: TCM 24 hours, decreased to a greater extent than MMP2 for HBP
In short: as §1

## VEGF
HUVECs
  effect on migration / number of invasive ECs: no inhibitory effect
MMP2
  expression of MMP2 in HUVECs: not affected
MMP9
  expression of MMP9 in HUVECs: not affected
